According to ChEMBL document CHEMBL2202970, “Nonsteroidal androgen receptor ligands: versatile syntheses and biological data” (2012):
The source made the active and inactive calls. No cut-off for these calls is given here.

Tests used:
LNCaP [1] = experiment: Cytotoxicity against human LNCAP cells assessed as growth inhibition at 2 to 20 uM after 144 hrs by SRB assay; format: functional, cell-based
Method in brief: (§1)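 LNCaP and AR-overexpressing LNCaP-AR (3–5-fold higher AR) prostate cancer cells were incubated 144 h with scalar concentrations from 0.02 to 20 μM. Sulforhodamine B read-out was used for growth inhibition (IG50) and cytocidal (LC50) values. Results are the average of three independent experiments.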

LNCaP-AR = experiment: Cytotoxicity against human LNCaP-AR cells assessed as growth inhibition at 2 to 20 uM after 144 hrs by SRB assay relative to control; format: functional, cell-based; method in brief: as §1
[2] = target: T1, Androgen receptor (Homo sapiens) (UniProt P10275); experiment: Antagonist activity at human AR expressed in COS7 cells receptor assessed as inhibition of androgen-induced transcriptional activation at 10 nM to 10 uM by ARE-luciferase reporter gene assay; format: functional, cell-based; details: COS-7
T1 sequence (whole entry): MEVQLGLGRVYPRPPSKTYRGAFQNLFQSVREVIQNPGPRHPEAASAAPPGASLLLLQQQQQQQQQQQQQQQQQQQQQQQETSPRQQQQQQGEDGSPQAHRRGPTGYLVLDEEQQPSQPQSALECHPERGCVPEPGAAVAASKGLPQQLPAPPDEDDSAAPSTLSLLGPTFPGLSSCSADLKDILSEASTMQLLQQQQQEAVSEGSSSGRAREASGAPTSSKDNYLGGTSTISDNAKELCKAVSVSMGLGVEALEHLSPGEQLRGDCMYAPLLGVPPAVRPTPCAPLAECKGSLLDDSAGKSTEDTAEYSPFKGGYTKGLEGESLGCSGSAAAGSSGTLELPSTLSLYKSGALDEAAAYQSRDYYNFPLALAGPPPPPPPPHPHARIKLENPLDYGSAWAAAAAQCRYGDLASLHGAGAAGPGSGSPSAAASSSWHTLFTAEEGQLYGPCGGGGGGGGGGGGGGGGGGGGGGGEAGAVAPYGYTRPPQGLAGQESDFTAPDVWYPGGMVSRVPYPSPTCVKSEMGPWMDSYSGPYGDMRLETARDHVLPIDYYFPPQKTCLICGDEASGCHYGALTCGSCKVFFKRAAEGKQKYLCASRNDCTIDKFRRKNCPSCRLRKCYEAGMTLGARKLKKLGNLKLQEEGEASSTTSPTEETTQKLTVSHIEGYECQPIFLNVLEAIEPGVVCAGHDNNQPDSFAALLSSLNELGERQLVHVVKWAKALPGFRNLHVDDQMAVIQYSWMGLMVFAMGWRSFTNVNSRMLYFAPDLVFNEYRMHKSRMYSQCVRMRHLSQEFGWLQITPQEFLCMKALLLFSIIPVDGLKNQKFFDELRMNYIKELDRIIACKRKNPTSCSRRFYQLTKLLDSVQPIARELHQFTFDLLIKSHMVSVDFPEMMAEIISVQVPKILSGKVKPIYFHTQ
Method in brief: (§2)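 AR-negative Cos-7 cells plated subconfluent (60–70%) in phenol red-free DMEM with 5% charcoal-stripped serum for 48 h, then cotransfected with 0.3 μg 3416-pTK-TATA-Luc and 1.5 μg pSG5-hAR or empty pSG5. After 24 h, stimulated 24 h with 10 nM R1881 plus compounds. Lysate luciferase as fold induction; hAR checked by Western blot; three experiments.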

[3] = target: T1, Androgen receptor (Homo sapiens); experiment: Agonist activity at AR receptor in human LNCAP cells at 10 nM to 10 uM by ARE-luciferase reporter gene assay; format: functional, cell-based
Method in brief: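 Androgen-responsive LNCaP cells plated subconfluent (60–70%) in phenol red-free DMEM with 5% charcoal-stripped serum for 48 h, then transfected with 0.3 μg 3416-pTK-TATA-Luc ARE reporter. After 24 h, cells were exposed for 24 h to compounds (10 nM to 10 μM) without or with 10 nM R1881. Lysate luciferase expressed as fold induction; three independent experiments.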

LNCaP [4] = experiment: Induction of apoptosis in human LNCAP cells at 20 uM after 144 hrs by […]; format: functional
[5] = Growth inhibition in human LNCaP-AR cells after 144 hrs by SRB assay; format: functional; method in brief: as §1
[6] = Induction of apoptosis in human LNCaP-AR cells at 20 uM after 144 hrs by propidium iodide staining based flow cytometry analysis; format: functional
LNCaP [7] = experiment: Cytocidal activity in against human LNCAP cells after 144 hrs by SRB assay; format: functional; details: read-out: LC50 (the source's name); method in brief: as §1
[8] = Cytocidal activity in human LNCaP-AR cells after 144 hrs by SRB assay; format: functional; details: read-out: LC50 (the source's name); method in brief: as §1
[9] = target: T1, Androgen receptor (Homo sapiens); experiment: Antagonist activity at human AR expressed in COS7 cells receptor assessed as inhibition of R1881-induced transcriptional activation at 10 uM by ARE-luciferase reporter gene assay; format: functional, cell-based; details: COS-7; method in brief: as §2
[10] = target: T1, Androgen receptor (Homo sapiens); experiment: Antagonist activity at AR receptor in human LNCAP cells assessed as inhibition of R1881-induced transcriptional activation at 10 nM to 10 uM by ARE-uciferase reporter gene assay; format: functional, cell-based
Method in brief: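 LNCaP cells at 60–70% confluence, plated in phenol red-free DMEM with 5% charcoal-stripped serum, then transfected after 48 h with 0.3 μg 3416-pTK-TATA-Luc reporter. 24 h later, stimulated for 24 h with 10 nM R1881 with or without test compound (10 nM–10 μM). Luciferase activity in lysates was expressed as fold induction. Three independent experiments were averaged.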

With `C[C@]1(CS(=O)(=O)c2ccc(F)cc2)NC(=S)N(c2ccc(C#N)c(C(F)(F)F)c2)C1=O` the “growth inhibition (GI)” value (LNCaP [1]) was “Active”.
In the case of `C[C@@](N)(CS(=O)(=O)c1ccc(F)cc1)C(=O)Nc1ccc(C#N)c(C(F)(F)F)c1`, the “growth inhibition (GI)” value (LNCaP [1]) is reported as “Active”.
With `CC(C)(C)S(=O)(=O)N[C@](C)(CS(=O)(=O)c1ccc(F)cc1)C(=O)Nc1ccc(C#N)c(C(F)(F)F)c1` the “growth inhibition (GI)” value (LNCaP-AR) was “Active” and the “growth inhibition (GI)” value (LNCaP [1]) was “Active”.
For `CC(C)(C)S(=O)(=O)N[C@@](C)(CS(=O)(=O)c1ccc(F)cc1)C(=O)Nc1ccc(C#N)c(C(F)(F)F)c1`, the “growth inhibition (GI)” value (LNCaP [1]) was “Active”.
In the case of `C[C@@]1(COc2ccc(C#N)cc2)NC(=O)N(c2ccc(C#N)c(C(F)(F)F)c2)C1=O`, the Activity [2] is reported as “inactive” and the Activity [3] is reported as “inactive”.
In the case of `C[C@]1(CS(=O)(=O)c2ccc(F)cc2)NC(=O)N(c2ccc(C#N)c(C(F)(F)F)c2)C1=O`, the “growth inhibition (GI)” value (LNCaP [1]) is reported as “Active”.
With `C[C@](O)(CS(=O)(=O)c1ccc(F)cc1)C(=O)Nc1ccc(C#N)c(C(F)(F)F)c1` [(R)-BICALUTAMIDE] the Activity (LNCaP [4]) was 2.1%, the “growth inhibition (GI)” value (LNCaP-AR) was “inactive” and the “growth inhibition (GI)” value (LNCaP [1]) was “Active”. For the same molecule, the IG50 [5] was <1.8 µM, the Activity [6] was 2.1% and the CC50 (LNCaP [7]) was < 1.8 µM.
In the case of `C[C@@]1(CS(=O)(=O)c2ccc(F)cc2)NC(=S)N(c2ccc(C#N)c(C(F)(F)F)c2)C1=O`, the “growth inhibition (GI)” value (LNCaP [1]) is reported as “Active”.
For `C[C@](N)(CS(=O)(=O)c1ccc(F)cc1)C(=O)Nc1ccc(C#N)c(C(F)(F)F)c1`, the “growth inhibition (GI)” value (LNCaP [1]) was “Active”.
In the case of `C[C@@]1(CS(=O)(=O)c2ccc(F)cc2)NC(=O)N(c2ccc(C#N)c(C(F)(F)F)c2)C1=O`, the “growth inhibition (GI)” value (LNCaP [1]) is reported as “Active”.
For `Cc1ccc(S(=O)(=O)N[C@@](C)(CS(=O)(=O)c2ccc(F)cc2)C(=O)Nc2ccc(C#N)c(C(F)(F)F)c2)cc1`, the “growth inhibition (GI)” value (LNCaP [1]) was “Active”.
In the case of `Cc1ccc(S(=O)(=O)N[C@](C)(CS(=O)(=O)c2ccc(F)cc2)C(=O)Nc2ccc(C#N)c(C(F)(F)F)c2)cc1`, the Activity (LNCaP [4]) is reported as 80.5%, the “growth inhibition (GI)” value (LNCaP-AR) is reported as “Active” and the “growth inhibition (GI)” value (LNCaP [1]) is reported as “Active”. For the same molecule, the CC50 [8] was 18.3 µM, the inhibition [9] was “Active” and the Activity [6] was 91.6%. For the same molecule, the CC50 (LNCaP [7]) was 18.3 µM, the Activity [3] was “inactive” and the inhibition [10] was “Active”.
In the case of `C[C@](N)(COc1ccc(C#N)cc1)C(=O)Nc1ccc(C#N)c(C(F)(F)F)c1`, the inhibition [9] is reported as “inactive” and the Activity [2] is reported as “Active”.
